Experimental data from ChEMBL document CHEMBL1128366, “Hypoxia-selective agents derived from quinoxaline 1,4-di-N-oxides” (J Med Chem, 1995).

Key:
V79 = assay: The compound was tested for potency by measuring the concentration (umolar) that gives 1% clonogenic cell survival in hypoxia; type: functional, Cricetulus griseus
Method in brief: (§1)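 V-79 Chinese hamster lung fibroblasts in stirred suspension (2 × 10⁴ cells/mL, EMEM + 10% FBS, 10 mM HEPES), gassed for air or hypoxia; drug in DMSO added 30 min after gassing began, two flasks per dose, 2 h exposure. Cells cloned 7 days at 37 °C, crystal violet stain, colonies >64 cells counted; survival = PE treated/PE control. Dose-response curves from ≥3 experiments.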

[1] = Hypoxia cytotoxicity ratio (dose in air / hypoxia giving 99% of cell killing); method in brief: as §1

SMILES	Potency (V79) [µM]	Selectivity [1]
N#Cc1c(N)[n+]([O-])c2cc(Cl)ccc2[n+]1[O-]	9	150
COc1cc2c(cc1Cl)[n+]([O-])c(C#N)c(N)[n+]2[O-]	10	< 10
N#Cc1c(N)[n+]([O-])c2cc(F)c(F)cc2[n+]1[O-]	1	< 10
N#Cc1ccc2c(c1)[n+]([O-])c(N)c(C#N)[n+]2[O-]	11	50
N#Cc1c(N)[n+]([O-])c2cc(F)ccc2[n+]1[O-]	15	100
N#Cc1c(N)[n+]([O-])c2cc(Cl)c(Cl)cc2[n+]1[O-]	1	80
N#Cc1c(N)[n+]([O-])c2cc(-c3ccc([N+](=O)[O-])cc3)ccc2[n+]1[O-]	4	15
Nc1n[n+]([O-])c2ccccc2[n+]1[O-] [TIRAPAZAMINE]	30	75
N#Cc1c(N)[n+]([O-])c2ccccc2[n+]1[O-]	30	80
N#Cc1c(N)[n+]([O-])c2cc(C(F)(F)F)ccc2[n+]1[O-]	7	75
N#Cc1c(N)[n+]([O-])c2cc(Cl)c(F)cc2[n+]1[O-]	2	10
COc1ccc2c(c1)[n+]([O-])c(N)c(C#N)[n+]2[O-]	30	> 10
